Rows were chosen to be rich in hits. Some 1.1% of all compounds tested hit in one or more screens of this group.
KLK5 inh: blocks human kallikrein 5 protease activity; recombinant hK5, fluorogenic AMC substrate cleavage; inhibition, % at 5 µM; actives 0.59% (n = 210,000); AID 873;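 active means inhibition of 40% or more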;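 further: 0% = enzyme controls without compound and 100% = no-enzyme blanks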
FXIa inh: blocks human coagulation factor XIa protease activity | purified FXIa, Boc-Glu-Ala-Arg-AMC fluorogenic substrate | inhibition, % at 5 µM | actives 0.14% (n = 220,000);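 active means inhibition of at least 40%; inactive means inhibition below 40%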;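 further: fluorescence of freed AMC excited at 355 nm; 0% = enzyme without compound and 100% = no enzyme blank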
Furin inhibitor: human furin inhibition; purified furin, fluorogenic substrate cleavage; inhibition, % at 20 µM or 30 µM; actives 0.061% (n = 220,000); AID 463115; in the data active means inhibition above about 25%
FXIIa inh: inhibitors of human coagulation factor XIIa. inhibition, % at 5 µM. P00748. purified FXIIa, Boc-QGR-AMC fluorogenic substrate, 2 h. AID 800. actives 0.3% (n = 220,000); in the data active means inhibition above about 40%;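 further: 0% = enzyme with no compound and 100% = blank without enzyme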
Target sequence (P00748 20-372 limits assumed): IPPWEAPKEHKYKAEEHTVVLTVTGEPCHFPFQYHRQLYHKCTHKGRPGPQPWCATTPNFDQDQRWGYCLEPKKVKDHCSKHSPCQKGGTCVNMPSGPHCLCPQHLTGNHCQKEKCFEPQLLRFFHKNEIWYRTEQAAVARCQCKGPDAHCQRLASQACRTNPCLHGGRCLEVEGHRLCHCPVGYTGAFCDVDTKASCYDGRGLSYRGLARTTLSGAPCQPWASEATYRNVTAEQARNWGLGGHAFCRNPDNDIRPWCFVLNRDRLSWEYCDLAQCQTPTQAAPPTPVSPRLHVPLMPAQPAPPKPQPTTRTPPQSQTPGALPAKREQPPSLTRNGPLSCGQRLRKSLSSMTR
Target sequence (P00748 373-615 limits assumed): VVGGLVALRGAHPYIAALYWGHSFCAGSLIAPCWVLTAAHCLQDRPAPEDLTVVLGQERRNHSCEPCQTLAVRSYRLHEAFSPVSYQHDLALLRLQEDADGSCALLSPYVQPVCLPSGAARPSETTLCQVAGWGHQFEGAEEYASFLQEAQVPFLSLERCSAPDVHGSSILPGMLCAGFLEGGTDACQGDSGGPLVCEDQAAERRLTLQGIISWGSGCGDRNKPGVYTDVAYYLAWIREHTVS
Thrombin inh: inhibitors of human thrombin; actives 0.26% (n = 220,000); P00734; inhibition, % at 5 µM; alpha-thrombin, Boc-VPR-AMC fluorogenic substrate cleavage;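 active means inhibition at or above 40%; inactive means inhibition below 40%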;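 further: 0% = enzyme with no compound and 100% = wells without enzyme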
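Material: human alpha-thrombin protein. Incubation: reaction at ambient temperature. Technique: fluorescence of released AMC, ex 355 nm, em 460 nm. Control set: no-compound enzyme wells and no-enzyme blanks. Also added: Boc-VPR-AMC substrate, 15 µM final. Buffer or medium: pH 7.5 Tris (50 mM) with NaCl 150 mM, Tween 20 0.05%.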
Active calls of the source: *; x = not tested or not shown.

SMILES	KLK5 inh	FXIa inh	Furin inhibitor	FXIIa inh	Thrombin inh
O=C(CSc1nnc(Cn2nnc(-c3ccccc3)n2)n1-c1ccccc1)Nc1ccc(F)cc1	85*	9	-21	6	69*
CCN(CC)S(=O)(=O)c1ccc2c(c1)c(=O)c(C(=O)NCc1cccs1)cn2C	-7	5	-29	12	64*
Cc1nc(-c2cnn(-c3ccccc3)c2)c2cc(C)oc2n1	4	16	-31	29	67*
COc1ccc(Cc2nnc(NC(=O)c3cccc([N+](=O)[O-])c3)s2)cc1	-5	3	-14	13	-7
Cc1cccc2cc(CN(Cc3nnnn3C3CCCCC3)C3CCCC3)c3nnnn3c12	-19	9	-20	18	5
CCCCN(C(=O)Cn1nnc2ccccc21)C(C(=O)NCCOC)c1cccs1 (stereo not given)	-10	4	20	15	2
N#Cc1c(NC(=O)CCN2C(=O)c3ccccc3C2=O)oc(-c2ccccc2)c1-c1ccccc1	14	2	-7	10	0
Cc1cccc2cc(CNC3CCCC3)c(Cl)nc12	2	-6	-23	8	-12
N#Cc1c(NC(=O)CCn2cnc3ccccc3c2=O)oc(-c2ccccc2)c1-c1ccccc1	-18	-3	28*	-1	-43
CCc1ccccc1NC(=S)N=Nc1c(O)n(C)c2ccc(S(=O)(=O)N3CCOCC3)cc12	-24	9	-11	14	12
CC(CC(=O)NC1CCCC1)c1ccccc1 (stereo not given)	60*	2	-5	26	15
Cc1cc(C)n2nc(CC(=O)NCc3ccccc3Cl)nc2n1	7	-5	-17	3	3
COC(=O)[C@@H]1CCCN1Cc1nc(Cc2ccccc2F)no1	1	1	-28	7	-6
COc1ccc([N+](=O)[O-])cc1NCc1ccco1	20	81*	2	22	6
CC(C)COc1cccc(C(=O)NC(=S)Nc2cccc(NC(=O)c3ccccc3Cl)c2)c1	42*	15	-23	22	18
N#Cc1ccc(CSc2nnc(-c3c[nH]c4ccccc34)n2-c2ccccc2)cc1	-1	-6	-7	6	-5
c1ccc2c(c1)C(=Nn1cnnc1)c1ccccc1-2	1	-9	26*	-20	-11
Cc1c(C(=O)O)oc2c1/C(=N\O)CC(C)(C)C2	-3	-6	-15	3	-9
CCCN1CCC2(CC1)C(C#N)=C(N)Oc1c2sc2nc(C)cc(C)c12	-5	5	-22	18	7
COc1cc([N+](=O)[O-])cc2sc(NC(C)=O)nc12	23	60*	3	27	39
O=C(O)CCC(=O)Nc1nnc(C(F)(F)F)s1	43*	-1	-15	3	6
COc1cc(Cl)c(S(=O)(=O)N2CC(C)OC(C)C2)cc1Cl (stereo not given)	54*	13	-15	32	26
COc1ccc(-c2ccc(C#N)c(SCC(=O)NCCc3ccccc3)n2)cc1OC	-18	-17	-41	-43	56*
CN1CCN(S(=O)(=O)c2ccc(Br)s2)CC1	33	3	-17	48*	18
O=C(Nc1ccc(Cl)cc1)OCc1cn(-c2ccc(Cl)cc2)nn1	3	-1	-20	-4	-1
SMILES	KLK5 inh	FXIa inh	Furin inhibitor	FXIIa inh	Thrombin inh
Cc1cc(C)nc(N2CCN(C(=O)CCC(=O)Nc3nnc(C(C)C)s3)CC2)n1	1	1	-10	7	-7
CCN(CC)c1ccc(/C=C2\SC(=O)N(C(C)C)C2=O)o1	4	2	-13	10	-1
COC(=O)c1ccccc1NC(=O)Oc1ccc(C(C)C)cc1	52*	9	-4	13	21
CN(C)S(=O)(=O)N1CCN(c2cccc(Cl)c2)CC1	83*	-8	-14	15	25
CC1CN(CC(O)COC2CCC(C(C)(C)C)CC2)CC(C)O1 (stereo not given)	43*	28	0	26	2
Cc1cc(C)n(C2CC(=O)N(c3ccc(Cl)c(Cl)c3)C2=O)n1 (stereo not given)	-6	7	-8	5	4
CC1CN(c2nc3ccccc3nc2C(C#N)C(=O)OC2CCCCC2)CC(C)O1 (stereo not given)	64*	12	-17	1	20
COc1ccccc1C(=O)n1nc(-c2ccccc2)nc1NCc1ccco1	-5	5	7	13	85*
COc1ccc(C(=O)c2oc3ccccc3c2N)cc1	7	8	-12	9	0
COc1cccc2cc(C(=O)N3CCN(C45CC6CC(CC(C6)C4)C5)CC3)c(=O)oc12	65*	12	-22	18	19
CCCN1C=CC(=CC=C(C#N)C#N)C=C1	67*	20	-6	22	4
O=C(NN=C1CCCCCC1)c1cn(-c2ccccc2)nc1-c1ccccc1	28	14	-23	16	100*
COc1ccc(S(=O)(=O)N2CCOCC2)cc1NC(=O)COC(=O)C1=COCCO1	8	4	-30	16	10
CO/N=C/NC(=O)c1c(OC)ccnc1Oc1cccc(C(F)(F)F)c1	4	-9	-27	-6	-3
O=C1c2oc3ccccc3c(=O)c2C(c2cccc(O)c2)N1CCCN1CCOCC1 (stereo not given)	-33	1	-26	8	-3
Cc1cc2c(NC(=O)Nc3ccccc3)cccc2nn1	57*	33	0	35	2
O=C(NCc1cccnc1)c1ccc(Cn2c(=S)[nH]c3ccc(Br)cc3c2=O)cc1	-5	3	-14	14	-6
CCO[C@@H]1OC(C(N)=O)=C[C@H](c2ccc3c(c2)OCO3)[C@H]1CCCO	1	0	-33	5	-3
CCc1ccc(CN(C)CC(=O)Nc2ccc3c(c2)CCC3)cc1	4	-10	-19	8	-5
CC(NC(=O)c1ccco1)c1ccc2c(c1)OCCO2 (stereo not given)	18	8	-18	8	7
c1ccc(Cn2nnc3c(NCCN4CCOCC4)ncnc32)cc1	20	22	-17	13	31
COCCN(Cc1ccco1)C(=O)Cn1ncc2c(=O)oc3ccccc3c21	0	-1	-20	4	-2
O=C(COc1ccc(S(=O)(=O)Nc2ccccc2)cc1)N1CCOCC1	21	6	-22	18	53*
CCC(Oc1ccc2c(c1)C(=O)CC(C)(C)O2)C(=O)NCCN1CCCCCC1 (stereo not given)	-13	-12	-33	-7	-1
Cc1ccc(OP(=O)(Nc2c(C)n(C)n(-c3ccccc3)c2=O)Oc2ccc(C)cc2)cc1	-18	5	3	7	-1
SMILES	KLK5 inh	FXIa inh	Furin inhibitor	FXIIa inh	Thrombin inh
Cc1occc1C(=O)Nc1cccnc1	78*	3	-24	5	10
Cc1nc(SCc2ccc(O)c([N+](=O)[O-])c2)c([N+](=O)[O-])[nH]1	3	7	17	9	2
CC(OC(=O)CCCN1C(=O)c2ccccc2C1=O)C(=O)Nc1ncc(Cl)cc1Cl (stereo not given)	70*	1	-21	-1	26
CCOC(=O)c1c(C)nc2sc3c(=O)n(-c4ccc(OC)cc4)nnc3c2c1-c1ccc(OC)cc1	45*	20	-18	24	3
CC(C)CC(=O)Nc1nnc(CSCc2ccc(F)cc2)s1	0	13	-33	7	-3
CCC(C)NC(=O)C1CN(S(=O)(=O)c2ccccc2)CCN1S(=O)(=O)c1ccccc1 (stereo not given)	0	33	-17	41*	3
COC(=O)c1nc(NC(=O)C(C)(C)C)n[nH]1	2	-26	-15	11	56*

Compound activity as filed in PubChem.
